Broadly, the ILS is how much longer treated animals lived than controls. Low readings indicate a small benefit in survival, high ones a large benefit in survival.

From ChEMBL document CHEMBL1122091, “Synthesis of pyridazine analogues of the naturally occurring nucleosides cytidine, uridine, deoxycytidine, and deoxyuridine” (1982) come the findings set out here.

Assay [1] has as its system L1210. Put plainly: In vitro inhibitory activity against growth of L1210 mouse leukemia cells at 10E-4 M concentration; IA means Inactive. Type of assay: functional, cell-based. In a few lines: (§1)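 L1210 mouse leukemia cells grown in static suspension culture in Fischer's medium for leukemic cells of mice; growth rate over a 3-day period measured with test compound present continuously.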

For assay [2], the system named is L1210. Put plainly: In vivo percent increase in life span (%ILS) of mice bearing L1210 leukemia at a dose of 400 mg/kg. Type of assay: functional, Mus musculus. The conditions noted are these: for ILS at 400 mg/kg: Mus musculus, L1210, dose 400 mg/kg. In a few lines:
(§2)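 Run by the NCI Division of Cancer Treatment, which supplied the data, using standard National Cancer Institute protocols for mouse L1210 leukemia.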

The subject of assay [3] is L1210. Nature of the assay: In vitro inhibitory activity against growth of L1210 mouse leukemia cells at 10E-4 M concentration. Type of assay: functional. Particulars: read-out: ID50 (the source's name). In a few lines:
as §1

The test system of assay [4] is L1210. Put plainly: In vivo percent increase in life span (%ILS) of mice bearing L1210 leukemia at a dose of 200 mg/kg. It is filed as functional. The conditions noted are these: Mus musculus. In a few lines:
as §2

Calls of active or inactive are those of the source. The calls are words filed in the database; no cut-off is given here.

Turning to `CSc1cnn(C2O[C@H](CO)[C@@H](O)[C@H]2O)c(=O)c1SC` (stereo partly drawn), the ID50 entry with L1210 [1] is “inactive”. The ILS at 400 mg/kg with L1210 [2] was less than 25%.

`O=C(OC[C@H]1O[C@@H](n2ncc(Cl)c(Cl)c2=O)[C@H](OC(=O)c2ccccc2)[C@@H]1OC(=O)c1ccccc1)c1ccccc1`: the ID50 entry in the assay with L1210 [1] was “inactive”. The ILS at 400 mg/kg in the assay on L1210 [2] was less than 25%.

Take `CC1(C)O[C@@H]2[C@H](O1)[C@@H](CO)O[C@H]2n1ncc(N)c(Cl)c1=O`: the ID50 result in the assay on L1210 [1] is “inactive”. The ILS at 400 mg/kg in the assay with L1210 [2] was less than 25%.

In the assay with L1210 [2] (dose 400 mg/kg), `O=c1cc(O)cnn1[C@@H]1O[C@H](CO)[C@@H](O)[C@H]1O` (stereo in doubt; 17) had an ILS greater than 25%.

In the case of `Nc1cnn([C@H]2C[C@H](O)[C@@H](CO)O2)c(=O)c1`, the ID50 entry in the assay with L1210 [1] was “inactive”. In the assay with L1210 [2], this molecule came in with an ILS at 400 mg/kg of less than 25%.

Take `CNc1cnn(C2O[C@H](CO)[C@@H](O)[C@H]2O)c(=O)c1Cl` (stereo partly drawn): in the assay with L1210 [1], the ID50 entry is “inactive”. This molecule also registered an ILS at 400 mg/kg in the assay on L1210 [2] of less than 25%.

Take `Nc1cnn(C2O[C@H](CO)[C@@H](O)[C@H]2O)c(=O)c1Cl` (stereo partly drawn): in the assay on L1210 [1], the ID50 entry was “inactive”. The molecule also came in with an ILS at 400 mg/kg in the assay with L1210 [2] of less than 25%.

For `O=C(OC[C@H]1O[C@@H](n2ncccc2=O)[C@H](OC(=O)c2ccccc2)[C@@H]1OC(=O)c1ccccc1)c1ccccc1`, in the assay on L1210 [1], the ID50 entry was “inactive”. Moreover, the ILS at 400 mg/kg in the assay on L1210 [2] was less than 25%.

In the case of `CN(C)c1cnn(C2O[C@H](CO)[C@@H](O)[C@H]2O)c(=O)c1N(C)C` (stereo partly drawn), the ID50 entry in the assay with L1210 [1] was “inactive”. The same molecule returned an ILS at 400 mg/kg in the assay with L1210 [2] of less than 25%.

Consider `COc1cnn([C@H]2C[C@H](O)[C@@H](CO)O2)c(=O)c1Cl`, for which the ID50 entry in the assay on L1210 [1] was “inactive”. This molecule had an ILS at 400 mg/kg in the assay with L1210 [2] of less than 25%.

Turning to `Oc1nncc(Cl)c1Cl`, the ID50 result in the assay with L1210 [1] was “inactive”. The ILS at 400 mg/kg with L1210 [2] was greater than 25%.

On to `O=c1cc(O)cnn1[C@@H]1O[C@H](CO)[C@@H](O)[C@H]1O` (stereo in doubt; 15), for which, in the assay with L1210 [3], the IC50 worked out at 70 µM. This molecule also returned an increase in lifespan (ILS) at 200 mg/kg in the assay on L1210 [4] of 32%. The molecule further displayed an ILS at 400 mg/kg with L1210 [2] of 32%.

Turning to `CN(C)c1cnn(C2O[C@H](CO)[C@@H](O)[C@H]2O)c(=O)c1Cl` (stereo partly drawn), the ID50 entry in the assay with L1210 [1] was “inactive”. In addition, the increase in life span (ILS) at 400 mg/kg in the assay with L1210 [2] is less than 25%.

For `Nc1cnn([C@H]2C[C@H](O)[C@@H](CO)O2)c(=O)c1Cl`, in the assay on L1210 [1], the ID50 result was “inactive”. For the same molecule, in the assay with L1210 [2], the ILS at 400 mg/kg is less than 25%.

`CC(=O)OC[C@H]1O[C@@H](N2N=CC(=O)CC2=O)[C@H](OC(C)=O)[C@@H]1OC(C)=O`: the ID50 entry in the assay on L1210 [1] was “inactive”. The molecule also came in with an ILS at 400 mg/kg in the assay with L1210 [2] of less than 25%.

In the case of `O=C1C=NN([C@H]2C[C@H](O)[C@@H](CO)O2)C(=O)C1`, in the assay on L1210 [1], the ID50 result is “inactive”. The same molecule returned an ILS at 400 mg/kg in the assay on L1210 [2] of less than 25%.

In the case of `CC(=O)OC[C@H]1O[C@@H](n2ncc(N)cc2=O)[C@H](OC(C)=O)[C@@H]1OC(C)=O`, the ID50 entry in the assay on L1210 [1] is “inactive”. In the assay with L1210 [2], this molecule returned an increase in life span (ILS) at 400 mg/kg of less than 25%.

For the molecule `CN(C)c1cnn(C2O[C@H](CO)[C@@H](O)[C@H]2O)c(=O)c1` (stereo partly drawn), the ID50 entry with L1210 [1] is “inactive”. In the assay with L1210 [2], this molecule gave an ILS at 400 mg/kg of less than 25%.

`CNc1cnn(C2O[C@H](CO)[C@@H](O)[C@H]2O)c(=O)c1` (stereo partly drawn): in the assay with L1210 [1], the ID50 entry is “inactive”. This molecule also registered an ILS at 400 mg/kg in the assay with L1210 [2] of less than 25%.

Regarding `O=c1cccnn1C1O[C@H](CO)[C@@H](O)[C@H]1O` (stereo partly drawn), the ID50 entry in the assay on L1210 [1] is “inactive”. For the same molecule, the ILS at 400 mg/kg with L1210 [2] is less than 25%.

As for `O=c1cnn([C@@H]2O[C@H](CO)[C@@H](O)[C@H]2O)c(=O)[nH]1` [6-AZAURIDINE], the ID50 result in the assay on L1210 [1] was “inactive”. Besides, the ILS at 400 mg/kg in the assay on L1210 [2] was less than 25%.

`COc1cnn(C2O[C@H](CO)[C@@H](O)[C@H]2O)c(=O)c1Cl` (stereo partly drawn): in the assay on L1210 [1], the ID50 result was “inactive”. In the assay with L1210 [2], this molecule had an increase in lifespan (ILS) at 400 mg/kg of less than 25%.

As to `COc1cnn(C2O[C@H](CO)[C@@H](O)[C@H]2O)c(=O)c1` (stereo partly drawn), in the assay on L1210 [1], the ID50 result is “inactive”. Also, in the assay on L1210 [2], the ILS at 400 mg/kg was less than 25%.

Consider `C[Si](C)(C)Oc1nncc(Cl)c1Cl`, for which the ID50 result with L1210 [1] is “inactive”. In the assay on L1210 [2], the increase in lifespan (ILS) at 400 mg/kg is less than 25%.

On to `COc1cnn([C@H]2C[C@H](O)[C@@H](CO)O2)c(=O)c1`, for which the ID50 entry in the assay with L1210 [1] is “inactive”. Further, in the assay with L1210 [2], the ILS at 400 mg/kg was less than 25%.

Regarding `O=c1c(SCc2ccccc2)c(SCc2ccccc2)cnn1C1O[C@H](CO)[C@@H](O)[C@H]1O` (stereo partly drawn), the ID50 entry in the assay with L1210 [1] was “inactive”. In addition, the ILS at 400 mg/kg in the assay on L1210 [2] is less than 25%.

Turning to `O=c1ccn([C@@H]2O[C@H](CO)[C@@H](O)[C@H]2O)c(=O)[nH]1` [URIDINE], the ID50 result with L1210 [1] is “inactive”. This molecule yielded an ILS at 400 mg/kg with L1210 [2] of less than 25%.

Regarding `O=C1C=NN(C2O[C@H](CO)[C@@H](O)[C@H]2O)C(=O)C1` (stereo partly drawn), the ID50 entry with L1210 [1] was “inactive”. For the same molecule, in the assay on L1210 [2], the ILS at 400 mg/kg was less than 25%.

Turning to `Nc1cnn(C2O[C@H](CO)[C@@H](O)[C@H]2O)c(=O)c1` (stereo partly drawn), the ID50 result in the assay on L1210 [1] is “inactive”. In addition, the ILS at 400 mg/kg with L1210 [2] is less than 25%.
